Experimental data from different studies.
Lines come from different studies, so protocols differ.
malE: malE (Escherichia coli, UniProt P0AEX9)
IAPP: Islet amyloid polypeptide (IAPP, Homo sapiens, UniProt P10997)
AMY2: Pancreatic alpha-amylase (AMY2, Sus scrofa, UniProt P00690)

With `CC(C)(C)OC(=O)N1CCN(Cc2ccn(Cc3ccc(Cl)cc3)c(=O)c2O)CC1` the IC50 was 3.35 µM (Lysine-specific demethylase 4D (KDM4D, Homo sapiens, UniProt Q6B0I6); enzyme activity; inhibitor).
`C[C@H]1O[C@H](O[C@H]2[C@H](O)[C@@H](O)[C@@H](O[C@H]3[C@H](O)[C@@H](O)C(O)O[C@@H]3CO)O[C@@H]2CO)[C@H](O)[C@@H](O)[C@@H]1N[C@H]1C=C(CO)[C@@H](O)[C@H](O)[C@H]1O` (stereo partly drawn) has a Kd of 0.36 µM (malE; binding; ITC).
For `COc1ccc(-c2cc(=O)c3c(OC)c(OC)c(OC)cc3o2)cc1OC`, the Kd was 3.06 µM (IAPP; binding; ITC).
`CCCc1ccc(O)c(OC)c1` gave an EC50 of greater than 600 µM (OR8H1 (Homo sapiens, UniProt Q8NGG4); cAMP; agonist; luciferase).
With `FC(F)(F)c1ccc(/C=N/N=C/c2ccc(C(F)(F)F)cc2)cc1` the IC50 was 270 µM (AMY2; enzyme activity; inhibitor).
For `COc1ccc(-c2cc(=O)c3c(OC)c(OC)c(OC)c(OC)c3o2)cc1OC`, the Kd was 2.79 µM (IAPP; binding; ITC).
The Kd of `OC[C@@H](O)[C@@H](O[C@H]1O[C@H](CO)[C@@H](O[C@H]2O[C@H](CO)[C@@H](O[C@H]3O[C@H](CO)[C@@H](O)[C@H](O)[C@H]3O)[C@H](O)[C@H]2O)[C@H](O)[C@H]1O)[C@H](O)[C@@H](O)CO` is reported as 4.44 µM (malE; binding; ITC).
`Clc1ccccc1/C=N/N=C/c1ccccc1Cl` has an IC50 of 478 µM (AMY2; enzyme activity; inhibitor).
With `CC(=O)Nc1ccc(Nc2nc(-c3sc(N)nc3C)cs2)cc1` the IC50 was 0.95 µM (Lysyl oxidase homolog 2 (LOXL2, Homo sapiens, UniProt Q9Y4K0); enzyme activity; inhibitor; fluorescence; with preincubation).
